SMILES strings stand for the structures.

For this assay, the system named is Plasmodium falciparum. Put plainly: Antiplasmodial activity against chloroquine-resistant Plasmodium falciparum W2 infected in human erythrocytes after 48 hrs by FACS analysis. The note with it: W2, 48 h. Format: functional, organism-based. In short, it runs like this:
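Ring-stage W2-infected human RBCs at ~1% parasitemia, sorbitol (5%) synchronized; 48 h at 37 °C with compounds in RPMI-1640, 25 mM HEPES pH 7.4, 10% heat-inactivated human serum (or 0.5% Albumax/2% human serum), 100 hypoxanthine, 3% O2/5% CO2/91% N2. Cells fixed in 2% HCHO, stained with 1 nM YOYO-1 (NH4Cl/Triton X-100), flow cytometry at ex 488/em 520 nm; IC50 by curve fitting.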
On the technique in general: A flow cytometer gives signals particle by particle.

On to `COc1ccc(-c2noc(CSc3nnc(-c4c[nH]c5ccccc45)n3C)n2)cc1OC`, for which half-maximal inhibition (IC50) was put at 12.1 µM. Regarding `COc1ccc(NC(=O)CCCn2c(=S)[nH]c3ccccc3c2=O)cc1OC`, the IC50 (as a rule, the point on the concentration scale where inhibition reaches its midpoint) is more than 50 µM. `Cc1ccc2[nH]c3nc(SCC(=O)Nc4sc5c(c4C#N)CCCC5)nnc3c2c1` showed an IC50 of more than 50 µM.

Take `c1ccn2cc(CSc3nnc(C4CC4)o3)nc2c1`: the IC50 is more than 50 µM.

In turn, `CCn1c(SCc2nc(-c3cccs3)no2)nnc1-c1c[nH]c2ccccc12` returned an IC50 of 28.5 µM. With `Cn1c(SCc2nc(-c3ccc(Cl)cc3)no2)nnc1-c1c[nH]c2ccccc12` the figure was more than 50 µM; with `c1cnc(SCCOc2ccc3c(c2)CCC3)nc1`, more than 50 µM; with `O=C(NCc1ccoc1)C1CCC(Cn2c(=S)[nH]c3ccccc3c2=O)CC1` (stereo not drawn), more than 50 µM. As for `Cn1c(SCc2nc(-c3cccs3)no2)nnc1-c1c[nH]c2ccccc12`, the figure is 29.5 µM. Compound `O=C(CSc1nnc(-c2c[nH]c3ccccc23)o1)c1ccc2c(c1)OCCO2` gave an IC50 of more than 50 µM. With `COc1ccc(SCCc2ccc(C)nc2)cc1` the figure was more than 50 µM; with `CSCCC(N)c1nc(C(=O)CC(Cc2c[nH]c3ccccc23)C(N)=O)cs1` (stereo not drawn), more than 50 µM. `CCCNc1nnc(SCc2cscn2)s1` yielded an IC50 of more than 50 µM. Compound `Cc1ccccc1OCCSc1nnc(-c2c[nH]c3ccccc23)n1C` gave an IC50 of 6.69 µM. This lies in the single-digit micromolar range. In the case of `Cc1ccc(NC(=O)CSc2nc(O)cc(NS(=O)(=O)c3ccccc3)n2)cc1`, the IC50 was more than 50 µM. With `CCSc1nnc(NC(=O)CS(=O)(=O)c2c[nH]c3ccccc23)s1`, the IC50 was more than 50 µM. As for `NC(=O)C(CC(=O)c1csc(C2CCCNC2)n1)Cc1c[nH]c2ccccc12` (stereo not drawn), the figure is more than 50 µM; as for `O=C(Cc1ccc2c(c1)CCC2)NCCc1ccco1`, more than 50 µM; as for `O=C(NCc1cccnc1)C1CCC(Cn2c(=S)[nH]c3ccccc3c2=O)CC1` (stereo not drawn), 1.97 µM.

`COc1ccc2[nH]c3nc(SCC(=O)Nc4nc(C(C)(C)C)cs4)nnc3c2c1` displayed an IC50 of 27.1 µM. As for `Cc1nc2ccccc2nc1CSCc1ccco1`, the figure is more than 50 µM. Compound `Cc1ccc(CNC(=O)CCn2c(=S)[nH]c3cc4c(cc3c2=O)OCO4)o1` came in with an IC50 of more than 50 µM.

In turn, `Cc1ccc(C)n1CCSc1nc(N)cc(N)n1` came in with an IC50 of more than 50 µM.

The values above are taken from ChEMBL document CHEMBL1914285, “Identification of new antimalarial leads by use of virtual screening against cytochrome bc₁” (Bioorg Med Chem, 2011).
